System: HEK-293T
Test: Multiplex assay against HEK293T
Assay type: toxicity, cell-based
Details: human
Procedure, shortened: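 Per cents of healthy-nucleus cells form the tubulin, mitochondrial-mass and membrane-permeability phenotype values. Live cells were stained at seeding with Hoechst33342, BioTracker Green Microtubule Cytoskeleton Dye, MitoTracker Red and Annexin V Alexa Fluor 680. After compound addition they were imaged on a CQ1 microscope at 37°C and 5% CO2, and CellPathfinder machine-learning gating split them into Hoechst high-intensity objects or normal cells, normal cells into healthy, pyknosed or fragmented nuclei, and pyknosed cells into mitotic or apoptotic.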

[1] = 12 h, 1 µM, compound concentration 1 uM, replicate 1
[2] = 12 h, 1 µM, compound concentration 1 uM, replicate 2
[3] = 12 h, 10 µM, compound concentration 10 uM, replicate 1
[4] = 12 h, 10 µM, compound concentration 10 uM, replicate 2
[5] = 24 h, 1 µM, compound concentration 1 uM, replicate 1
[6] = 24 h, 1 µM, compound concentration 1 uM, replicate 2
[7] = 24 h, 10 µM, compound concentration 10 uM, replicate 1
[8] = 24 h, 10 µM, compound concentration 10 uM, replicate 2
[9] = 48 h, 1 µM, compound concentration 1 uM, replicate 1
[10] = 48 h, 1 µM, compound concentration 1 uM, replicate 2
[11] = 48 h, 10 µM, compound concentration 10 uM, replicate 1
[12] = 48 h, 10 µM, compound concentration 10 uM, replicate 2

Cl.Clc1ccc2nsnc2c1NC1=NCCN1 [TIZANIDINE HYDROCHLORIDE]
Population Apoptotic (%) [1]: 39% | Population Fragmented Nuclei (%) [1]: 9% | Population Healthy Nuclei (%) [1]: 80% | Population Hoechst High Intensity Objects (%) [1]: 8% | Population Membrane Permeable-Phenotype (%) [1]: 0% | Population Mitochondria Different-Phenotype (%) [1]: 36% | Population Mitotic Cells (%) [1]: 60% | Population Normal (%) [1]: 91% | Population Pyknosed Nuclei (%) [1]: 9% | Population Tubulin-Different-Phenotype (%) [1]: 26% | Total Cell Count [1]: 474 | Population Apoptotic (%) [2]: 44% | Population Fragmented Nuclei (%) [2]: 2% | Population Healthy Nuclei (%) [2]: 83% | Population Hoechst High Intensity Objects (%) [2]: 9% | Population Mitochondria Different-Phenotype (%) [2]: 62% | Population Mitotic Cells (%) [2]: 55% | Population Normal (%) [2]: 90% | Population Pyknosed Nuclei (%) [2]: 13% | Population Tubulin-Different-Phenotype (%) [2]: 20% | Total Cell Count [2]: 373 | Population Apoptotic (%) [3]: 30% | Population Fragmented Nuclei (%) [3]: 9% | Population Healthy Nuclei (%) [3]: 80% | Population Hoechst High Intensity Objects (%) [3]: 6% | Population Membrane Permeable-Phenotype (%) [3]: 0% | Population Mitochondria Different-Phenotype (%) [3]: 45% | Population Mitotic Cells (%) [3]: 70% | Population Normal (%) [3]: 93% | Population Pyknosed Nuclei (%) [3]: 9% | Population Tubulin-Different-Phenotype (%) [3]: 32% | Total Cell Count [3]: 450 | Population Apoptotic (%) [4]: 46% | Population Fragmented Nuclei (%) [4]: 7% | Population Healthy Nuclei (%) [4]: 79% | Population Hoechst High Intensity Objects (%) [4]: 4% | Population Mitochondria Different-Phenotype (%) [4]: 67% | Population Mitotic Cells (%) [4]: 53% | Population Normal (%) [4]: 95% | Population Pyknosed Nuclei (%) [4]: 13% | Population Tubulin-Different-Phenotype (%) [4]: 27% | Total Cell Count [4]: 343 | Population Apoptotic (%) [5]: 32% | Population Fragmented Nuclei (%) [5]: 11% | Population Healthy Nuclei (%) [5]: 79% | Population Hoechst High Intensity Objects (%) [5]: 4% | Population Membrane Permeable-Phenotype (%) [5]: 0% | Population Mitochondria Different-Phenotype (%) [5]: 20% | Population Mitotic Cells (%) [5]: 67% | Population Normal (%) [5]: 95% | Population Pyknosed Nuclei (%) [5]: 8% | Population Tubulin-Different-Phenotype (%) [5]: 17% | Total Cell Count [5]: 597 | Population Apoptotic (%) [6]: 45% | Population Fragmented Nuclei (%) [6]: 10% | Population Healthy Nuclei (%) [6]: 80% | Population Hoechst High Intensity Objects (%) [6]: 5% | Population Mitochondria Different-Phenotype (%) [6]: 38% | Population Mitotic Cells (%) [6]: 54% | Population Normal (%) [6]: 94% | Population Tubulin-Different-Phenotype (%) [6]: 15% | Total Cell Count [6]: 434 | Population Apoptotic (%) [7]: 32% | Population Fragmented Nuclei (%) [7]: 11% | Population Healthy Nuclei (%) [7]: 78% | Population Hoechst High Intensity Objects (%) [7]: 5% | Population Membrane Permeable-Phenotype (%) [7]: 1% | Population Mitochondria Different-Phenotype (%) [7]: 23% | Population Mitotic Cells (%) [7]: 67% | Population Normal (%) [7]: 94% | Population Pyknosed Nuclei (%) [7]: 9% | Population Tubulin-Different-Phenotype (%) [7]: 18% | Total Cell Count [7]: 621 | Population Apoptotic (%) [8]: 29% | Population Fragmented Nuclei (%) [8]: 10% | Population Healthy Nuclei (%) [8]: 81% | Population Hoechst High Intensity Objects (%) [8]: 6% | Population Membrane Permeable-Phenotype (%) [8]: 0% | Population Mitochondria Different-Phenotype (%) [8]: 46% | Population Mitotic Cells (%) [8]: 70% | Population Normal (%) [8]: 93% | Population Pyknosed Nuclei (%) [8]: 7% | Total Cell Count [8]: 443 | Population Apoptotic (%) [9]: 17% | Population Fragmented Nuclei (%) [9]: 16% | Population Healthy Nuclei (%) [9]: 77% | Population Hoechst High Intensity Objects (%) [9]: 2% | Population Membrane Permeable-Phenotype (%) [9]: 3% | Population Mitochondria Different-Phenotype (%) [9]: 13% | Population Mitotic Cells (%) [9]: 82% | Population Normal (%) [9]: 97% | Population Pyknosed Nuclei (%) [9]: 6% | Population Tubulin-Different-Phenotype (%) [9]: 10% | Total Cell Count [9]: 1005 | Population Apoptotic (%) [10]: 33% | Population Fragmented Nuclei (%) [10]: 14% | Population Healthy Nuclei (%) [10]: 79% | Population Hoechst High Intensity Objects (%) [10]: 3% | Population Membrane Permeable-Phenotype (%) [10]: 1% | Population Mitochondria Different-Phenotype (%) [10]: 19% | Population Mitotic Cells (%) [10]: 66% | Population Normal (%) [10]: 96% | Population Tubulin-Different-Phenotype (%) [10]: 7% | Total Cell Count [10]: 661 | Population Apoptotic (%) [11]: 24% | Population Fragmented Nuclei (%) [11]: 19% | Population Healthy Nuclei (%) [11]: 74% | Population Hoechst High Intensity Objects (%) [11]: 3% | Population Membrane Permeable-Phenotype (%) [11]: 1% | Population Mitochondria Different-Phenotype (%) [11]: 13% | Population Mitotic Cells (%) [11]: 75% | Population Normal (%) [11]: 96% | Population Pyknosed Nuclei (%) [11]: 5% | Population Tubulin-Different-Phenotype (%) [11]: 10% | Total Cell Count [11]: 995 | Population Apoptotic (%) [12]: 25% | Population Fragmented Nuclei (%) [12]: 13% | Population Healthy Nuclei (%) [12]: 81% | Population Hoechst High Intensity Objects (%) [12]: 5% | Population Mitochondria Different-Phenotype (%) [12]: 23% | Population Normal (%) [12]: 94% | Population Pyknosed Nuclei (%) [12]: 4% | Population Tubulin-Different-Phenotype (%) [12]: 19% | Total Cell Count [12]: 600

Source: ChEMBL document CHEMBL5058577, “EUbOPEN Chemogenomics Library 2 (Multiplex)” (2022)
